Sampled rows, rich in hits. Any-hit rate of the full collection: about 3.8%.
rCAG binder – molecules binding r(CAG) RNA repeats; r(CAG) RNA repeat, TO-PRO-1 dye displacement fluorescence; inhibition, % at 3 µM; 370,000 compounds, 1.3% hits; AID 651821;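 active = inhibition above the plate cutoff, the mean of all test compounds on that plate plus 3 SD, cut at about 35% in these data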;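 note: 0% = DMSO alone and 100% = 100 µM mitoxantrone as full dye displacement; higher means more dye released from RNA so lower well fluorescence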
V-ATPase pH – alters yeast V-ATPase proton transport | S. cerevisiae, pHLuorin cytosolic pH fluorescence | response, % at 10 µM | 350,000 compounds, 0.37% hits | AID 504577; in the data active = response mostly above about 7.3%, no sharp cut-off; inactive = mostly below about 5.4%; note: actives read high
T cell modulator – T cell immune modulation candidate; 2C CD8+ T cell-vesicle binding, flow cytometry; stronger effect = lower value; response (vesicle binding), % at 7 µM; 330,000 compounds, 0.068% hits; AID 2052;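 active = response, share of CD8 T cells binding vesicles, and their 90th percentile fluorescence all below set limits, cut at about 80% in these data, passing the limit was not always enough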;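 note: values below 100% mean blocked vesicle binding to the CD8+ T cells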
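Material: 2C TCR transgenic mouse naive CD8+ T cells, MACS-purified. Also added: QL9-charged Drosophila Ld/ICAM-1/B7-1 vesicles. Timing: binding 1.5 h at 37 °C. Measured by: high-throughput flow cytometry with anti-B7-1 and anti-CD8 staining. Read-out: percent CD8+ FL2 mean versus row control. Controls: Unloaded micro-vesicles (low), QL9 vesicles with 0.7% DMSO (high).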
Exocytosis inh – lytic granule exocytosis inhibition | TALL-104 LAMP-1 surface exposure, flow cytometry; cells stimulated with thapsigargin and PMA | inhibition, % at 10 µM | 360,000 compounds, 0.66% hits | AID 651702;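 active = inhibition above about 55%, limit read from the data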
B2AR ag – activates human beta-2 adrenergic receptor causing internalization | 340,000 compounds, 0.43% hits | response, % (no concentration beside the values) | AID 504454 | P07550 | Am2.2-beta2AR cells, FAP receptor internalization, flow cytometry;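 active = response above a set limit, near 3 SD of response in nonfluorescent compounds, cut at about 42% in these data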
Target sequence (P07550 whole entry, looked up): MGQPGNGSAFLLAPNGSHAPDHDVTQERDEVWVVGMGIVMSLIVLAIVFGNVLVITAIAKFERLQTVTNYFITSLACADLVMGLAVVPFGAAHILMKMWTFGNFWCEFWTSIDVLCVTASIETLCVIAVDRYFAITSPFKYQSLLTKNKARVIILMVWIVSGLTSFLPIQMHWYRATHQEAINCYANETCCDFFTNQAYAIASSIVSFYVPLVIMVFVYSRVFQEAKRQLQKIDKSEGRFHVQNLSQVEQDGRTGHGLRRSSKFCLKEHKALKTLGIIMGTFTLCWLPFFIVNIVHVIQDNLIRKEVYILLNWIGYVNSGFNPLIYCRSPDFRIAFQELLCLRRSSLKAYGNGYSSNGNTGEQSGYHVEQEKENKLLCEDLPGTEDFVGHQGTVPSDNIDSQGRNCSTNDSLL
MPTP block – inhibitors of mitochondrial permeability transition pore | isolated mouse mitochondria, Ca2+ swelling absorbance, 30 min | inhibition, % at 10 µM | 360,000 compounds, 1.4% hits;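 active = inhibition of 50% or more, scaled per plate between neutral and stimulator controls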;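 note: 0% = DMSO wells given calcium and 100% = 1 mM EGTA wells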
MPTP counter – Rhodamine 123 counter-screen of mitochondrial pore hits | 5,000 compounds, 78% hits | shares compounds with MPTP block | inhibition, % at 10 µM | isolated mitochondria, membrane potential, Rhodamine 123 fluorescence; in the data active = inhibition above about 22%;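 note: 0% = DMSO vehicle and 100% = positive control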
MPTP abs DR – dose response confirmation of mitochondrial permeability transition pore inhibitors | shares compounds with MPTP block | isolated mitochondria swelling, absorbance | IC50, µM | 780 compounds, 58% hits | AID 651561; in the data active = IC50 below about 20 µM
MPTP counter DR – MPTP inhibitor counter-screen activity, dose response | shares compounds with MPTP block | isolated mitochondria counterscreen, fluorescence read-out | IC50, µM | 780 compounds, 49% hits | AID 651564; in the data active = IC50 below about 80 µM
Numbers without * were called inactive; i = inactive; . = no result given; ! = a repeat was not active.

SMILES | rCAG binder | V-ATPase pH | T cell modulator | Exocytosis inh | B2AR ag | MPTP block | MPTP counter | others
O=C(NNC(=S)Nc1cccc(Cl)c1)c1ccccc1OC(F)F | 20.1 | -0.6 | 268.1 | 0.0 | 11.5 | 86.5* | 90.0*
Clc1c(Cl)c(Cl)c2n[nH]nc2c1Cl | 14.7 | -1.1 | 550.0 | 1.9 | -2.2 | 71.8* | 76.8*
CN(C)S(=O)(=O)c1cccc(NC(=O)CNc2cccc(S(=O)(=O)N3CCCCC3)c2)c1 | 7.4 | 0.0 | . | 2.2 | . | 5.5 | .
CN(C)CCNS(=O)(=O)c1ccc(N2CCc3ccccc32)c([N+](=O)[O-])c1 | 3.4 | 5.4 | 157.3 | -10.0 | -14.0 | 88.0* | -6.5 | MPTP abs DR=11.8*;MPTP counter DR=49*
COc1ccc(CCNc2ccc(N3C(=O)CC(C)C3=O)cc2[N+](=O)[O-])cc1OC (stereo not drawn) | -4.5 | -7.1 | 370.5 | 2.3 | -4.6 | 96.2* | 81.7*
COc1ccc(C2CC(=O)N3CN(Cc4ccco4)CSC3=C2C#N)cc1 (stereo not drawn) | 28.3 | 4.0 | 204.6 | 0.4 | 0.1 | 2.4 | .
Cn1c(=O)c(=O)n(C)c2cc(S(=O)(=O)N3CCN(Cc4ccc(F)cc4)CC3)ccc21 | 9.2 | . | . | . | . | . | .
Cc1ccc2nc(NC(=O)Cc3cccs3)sc2c1 | -0.1 | -0.6 | 336.4 | 0.1 | 1.1 | -1.1 | .
COc1ccc(C(=O)N(C)[C@H]2C[C@H]3c4[nH]c5c(-c6ccccc6)cccc5c4CCN3C(=O)[C@H]2[C@H](C)O)cc1 | 2.2 | . | . | . | . | . | .
O=C(NCc1ccccc1)N1CCN(Cc2nc3ccccc3c(=O)[nH]2)CC1 | 0.8 | . | . | . | . | . | .
COc1cccc(OCC(O)CN2CCC(CN3C(=O)c4cccc5cccc(c45)C3=O)CC2)c1 (stereo not drawn) | -4.8 | -0.3 | 161.7 | 23.0 | 3.9 | 72.3* | 49.5*
CNC(=S)Nc1cc(C)ccc1OC(F)F | -0.4 | 1.6 | 280.5 | -4.0 | -1.8 | -0.9 | .
Cc1ccc(S(=O)(=O)Nc2ccc(NC(=O)Nc3cccc(C(F)(F)F)c3)cc2)cc1 | 21.3 | -0.2 | 173.5 | 2.1 | 14.1 | 97.7* | 61.4*
O=[N+]([O-])c1cc(Cl)cc(/C=N/Nc2nc3ccccc3s2)c1O | 23.6 | -4.0 | 225.6 | 2.5 | 11.3 | 77.8* | 78.2*
C[C@@H]1CN(c2ccc(N3CCN(C(=O)OC(C)(C)C)C[C@@H]3C)cc2C#N)C[C@H](C)O1 | 1.7 | . | . | . | . | . | .
COC(=O)c1cccc(NC(=S)Nc2ccc(Cl)c(Cl)c2)c1 | 4.9 | -0.5 | i | -11.9 | 10.3 | 79.6* | 90.6*
C/C(=N\NC(=S)NCc1ccccc1)c1ccc(Cl)s1 | 3.3 | 0.0 | 151.8 | 11.8 | 0.0 | 1.0 | .
C#CCN1CC(N(C)CCOC(=O)CC2C=CCC2)CS1(=O)=O (stereo not drawn) | 1.1 | . | . | . | . | . | .
Cc1ccc(NC(=S)Nc2ccc(Cl)c(Cl)c2)c(OC(F)F)c1 | 6.0 | 6.3 | 410.0 | -8.5 | 19.3 | 100.3* | 90.5*
N#CCSc1n[nH]c2nc3c(c(=O)n12)C1(CCCCC1)Cc1ccccc1-3 | 22.6 | -3.9 | 161.2 | 14.8 | -1.0 | 69.9* | 64.2*
FC(F)Sc1ccc(NC(=S)NC(c2ccccc2)c2ccccc2)cc1 | 17.0 | 1.4 | 370.9 | 8.8 | 2.8 | 98.4* | 63.4*
N#CC1=C(N)SC(N)=C(C#N)C1c1ccc(C(F)(F)F)cc1 | . | . | 160.0 | . | . | . | .
COc1ccc(N/C=C/C(=O)c2ccc(OC)c(OC)c2)cc1 | 2.5 | 2.4 | 174.4 | -1.5 | 2.2 | 2.4 | .
C[C@H]1c2cccc(O)c2C(O)=C2C(=O)[C@]3(O)C(O)=C(C(N)=O)C(=O)[C@@H](N(C)C)C3[C@@H](O)C21 (stereo partly drawn) | 9.0 | -0.2 | 459.7 | -0.5 | -2.0 | 86.3* | 3.9
CC(C)CC(=O)NC(NC(=S)Nc1sc2c(c1C#N)CCCC2)C(Cl)(Cl)Cl (stereo not drawn) | 9.6 | 6.7 | 423.9 | 2.1 | 0.3 | 89.8* | 97.2*
SMILES | rCAG binder | V-ATPase pH | T cell modulator | Exocytosis inh | B2AR ag | MPTP block | MPTP counter | others
O=C(NCc1ccco1)c1ccc(COCC(F)(F)F)cc1 | -0.3 | -2.1 | 473.1 | -0.6 | -1.0 | 0.7 | .
COc1ccc(-c2noc(C3CCCN(C(=O)NC4CCC(C)CC4)C3)n2)cc1 (stereo not drawn) | 0.1 | . | . | . | . | . | .
Cc1ccc(NC(=O)CN2CC(C)SC2=NC2CCCCC2)cc1 (stereo not drawn) | -0.9 | 0.1 | 295.6 | -2.4 | 5.0 | 51.7*! | -11.5 | MPTP abs DR=12.7*;MPTP counter DR=>80
CC1(C)CC(c2nc(-c3ccc(Cl)cc3)cs2)CCS1 (stereo not drawn) | -1.0 | 3.1 | 283.8 | -2.4 | -5.7 | 77.6* | -0.2 | MPTP abs DR=>100;MPTP counter DR=58.4*
CN1CCC(=C2c3ccccc3C=Cc3ccccc32)CC1 | 2.7 | -0.3 | 567.4 | -1.3 | 3.3 | 5.1 | .
O=C(COC(=O)CCc1ccc(S(=O)(=O)N2CCOCC2)cc1)Nc1ccccc1OC(F)F | 0.4 | 1.8 | 293.2 | -1.8 | -0.4 | -0.2 | .
O=C(Nc1ccccc1)Nc1nnc(CSCc2ccccc2Cl)s1 | 24.8 | 2.8 | 249.5 | 1.4 | 0.3 | 89.7* | 92.4*
CC(=O)c1c(C)[nH]c(C(=O)Nc2ccc(C)c(S(=O)(=O)Nc3ccc(C)cc3C)c2)c1C | 13.2 | -0.4 | 167.4 | 0.1 | 19.9 | 91.8* | 71.5*
CN(C(=O)c1cccc(NC(=O)Cc2ccc(NC(=O)C3CCN(C(=O)CCc4ccccc4)CC3)cc2)c1)C1CCCC1 | 7.9 | . | . | . | . | . | .
CC(=O)N1N=C(c2ccc(C(C)(C)C)cc2)OC1(C)C | -7.9 | 3.7 | 137.7 | -0.3 | 5.9 | 68.8* | 4.3 | MPTP abs DR=15.7*;MPTP counter DR=17.8*
O=C(NCCCCCCOC1=NS(=O)(=O)c2ccccc21)C(=O)Nc1ccccc1 | 0.7 | 26.5 | 363.5 | 1.0 | -4.7 | 73.0* | 67.8*
O=[N+]([O-])c1ccccc1S(=O)(=O)Nc1nc2ccccc2s1 | 9.6 | -3.0 | 238.8 | -1.9 | -3.9 | 0.6 | .
N#Cc1ccsc1NC(=O)c1cnccn1 | -0.2 | 1.1 | 141.2 | 4.5 | 3.1 | -2.2 | .
COCC(=O)Oc1c(Sc2ccccc2[N+](=O)[O-])c(C)nn1C(C)(C)C | 0.6 | -0.7 | 318.9 | 1.7 | 0.1 | 60.3* | 61.5*
Cc1oc(S(=O)(=O)N2CCCCC2)cc1NC(=O)Nc1ccc(Cl)cc1 | 6.0 | 3.0 | 422.4 | 2.1 | -0.9 | 83.7* | 78.5*
CCOc1cc(C)c(S(=O)(=O)Nc2ccc3cn[nH]c3c2)cc1C | . | -4.6 | 256.0 | 1.2 | -18.4 | 72.5* | 75.9*
COCc1[nH]nc2c1C(c1ccc3c(c1)OCO3)N(Cc1ccccc1)C2=O (stereo not drawn) | 1.4 | . | . | . | . | . | .

Screens deposited in PubChem BioAssay by several laboratories.
